Screening data deposited in PubChem by several laboratories.
CSC inhib: cancer stem cell viability inhibitors, primary screen, luminescence. actives 1.1% (n = 300,000). AID 2717, 2010. inhibition, % at 7.5 µM. cancer stem cell-like cells viability; in the data active = inhibition above about 75%; tested in HMLE shEcad cells
Mdm2-MdmX inh: inhibitors of human Mdm2-MdmX association, primary screen, cell-based, luminescence, split luciferase, SaOS-2, uHTS | Protein Mdm4 (Homo sapiens) + E3 ubiquitin-protein ligase Mdm2 (Homo sapiens), … | SaOS-2 split-luciferase Mdm2/MdmX complementation | inhibition, % at 8 µM | actives 3% (n = 330,000) | AID 485346, 2010;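 active = inhibition of at least 50% at 8 µM in the primary screen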
Target sequence (O15151 whole entry, looked up): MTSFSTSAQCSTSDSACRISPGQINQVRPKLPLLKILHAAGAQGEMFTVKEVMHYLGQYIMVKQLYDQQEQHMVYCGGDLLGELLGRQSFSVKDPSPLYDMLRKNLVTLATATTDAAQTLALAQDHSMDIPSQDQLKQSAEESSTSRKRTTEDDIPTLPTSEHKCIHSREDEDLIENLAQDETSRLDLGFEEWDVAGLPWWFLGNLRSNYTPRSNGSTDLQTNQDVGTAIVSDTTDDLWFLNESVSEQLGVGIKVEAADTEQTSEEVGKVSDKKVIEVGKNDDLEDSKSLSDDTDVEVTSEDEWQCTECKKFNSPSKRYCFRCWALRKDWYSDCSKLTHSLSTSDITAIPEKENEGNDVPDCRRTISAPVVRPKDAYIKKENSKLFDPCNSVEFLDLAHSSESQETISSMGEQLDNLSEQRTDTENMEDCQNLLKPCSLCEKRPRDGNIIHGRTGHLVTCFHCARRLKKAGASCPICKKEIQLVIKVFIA
Target sequence (Q00987 whole entry, looked up): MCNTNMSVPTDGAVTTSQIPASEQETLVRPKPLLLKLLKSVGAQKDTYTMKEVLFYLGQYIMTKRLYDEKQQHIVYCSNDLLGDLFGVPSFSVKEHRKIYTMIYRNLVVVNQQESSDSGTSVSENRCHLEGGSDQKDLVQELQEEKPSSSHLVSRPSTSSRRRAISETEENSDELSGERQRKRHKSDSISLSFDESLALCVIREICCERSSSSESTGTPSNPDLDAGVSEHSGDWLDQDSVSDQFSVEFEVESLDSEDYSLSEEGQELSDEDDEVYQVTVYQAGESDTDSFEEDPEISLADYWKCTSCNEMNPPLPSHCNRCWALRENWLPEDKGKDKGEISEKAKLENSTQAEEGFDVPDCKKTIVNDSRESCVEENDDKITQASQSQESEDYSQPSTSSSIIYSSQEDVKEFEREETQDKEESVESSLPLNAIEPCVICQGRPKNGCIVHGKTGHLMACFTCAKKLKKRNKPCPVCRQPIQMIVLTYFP
T cruzi inh: inhibitors of intracellular T. cruzi growth, primary screen, luminescence, NIH3T3 host cells; T. cruzi beta-gal in NIH3T3, 90 h; inhibition, % (concentration not given with the values); actives 1.4% (n = 300,000);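 active = mean inhibition across valid replicates above about 55%, limit read from the data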;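 also: signal also drops with host cell toxicity which is not excluded here; higher percent means less beta-gal luminescence so fewer parasites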
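Assay system: NIH/3T3 host cells with β-galactosidase reporter T. cruzi; input: 5,000 host fibroblasts per well; compound: single 50 nL compound addition per well in DMSO; timing: ≥90 h infection period, 3 h prior cell attachment; measured by: GalScreen β-gal luminescence, detergent lysis, 60 min; evaluation: percent inhibition of parasite-derived β-gal signal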
SKKanGAS inh: S. pyogenes SKKanGAS growth inhibitors in kanamycin, primary screen, streptokinase expression inhibitor project, SKKanGAS strain, BacTiter-Glo luminescence | 6 h | inhibition, % at 7.5 µM | actives 1.3% (n = 300,000) | AID 1662, 2009;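 active = mean replicate score, as percent of positive control median, at least 50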;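 also: strain carries kanamycin resistance gene driven by streptokinase promoter and grows in 40 µg/ml kanamycin; loss of luminescence reflects streptokinase promoter inhibition or plain growth inhibition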
aSyn 5UTR inh: MLPCN primary screen, SNCA 5' untranslated region. alpha-synuclein 5'UTR reporter, inhibitor activity. inhibition, % (tested at 7.5 µM). actives 0.82% (n = 300,000); in the data active = inhibition above about 60%;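 also: H4 neuroglioblastoma cells stably carrying SNCA 5'UTR luciferase fusion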
Mdm2 MdmX conf: Mdm2-MdmX complex disruptors, retested hits, confirmation, luminescence, single concentration. shares compounds with Mdm2-MdmX inh. Mdm2-MdmX binding, luminescent assay. actives 55% (n = 10,000). inhibition, % at 8 µM; in the data active = inhibition above about 40%
FLuc counter: full-length luciferase signal inhibition, confirmation, counter-screen for Mdm2/MdmX interaction inhibitor project, cell-based, single concentration, SaOS-2; shares compounds with Mdm2-MdmX inh; SaOS-2 full-length luciferase counterscreen, luminescence; inhibition, % at 8 µM; actives 77% (n = 6,200);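 active = mean inhibition at 8 µM reaching about 37%, which flags the compound as non-specific, limit read from the data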;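 also: p53-null SaOS-2 cells with luciferase driven by a doxycycline-inducible promoter; compound on cells about two nights before reading with doxycycline added after day one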
Numbers stand for hits; n = inactive; u = inconclusive; x = no result shown. The list is not random: actives were taken first. Their share in the collection is about 5.4%.

SMILES	CSC inhib	Mdm2-MdmX inh	T cruzi inh	SKKanGAS inh	aSyn 5UTR inh	Mdm2 MdmX conf	FLuc counter
NC(C(=O)O)c1cc(=O)[nH]o1 (stereo not drawn)	n	n	x	x	x	x	x
COc1ccc(Oc2cc(NC(=O)c3nn(C)cc3[N+](=O)[O-])cc([N+](=O)[O-])c2)cc1	x	76	n	n	n	96	46
CNc1ccc2nc3ccccc3[n+](C)c2c1	n	83	59	n	n	50	n
COc1ccc(-c2cc(-c3ccccc3)[n+](C)c(-c3ccccc3)c2)cc1	n	55	55	n	n	n	52
Cc1ccnc(NS(=O)(=O)c2ccc(N=Cc3c(O)n(C)c(=O)n(C)c3=O)cc2)n1	n	n	n	n	n	x	x
N=c1sccn1Cc1ccc(Cl)cc1Cl	n	n	n	n	n	x	x
COC(=O)C1=C(c2ccc(F)cc2OCc2ccccc2)C[C@@H]2CC[C@H]1N2C(=O)NCc1ccccc1Br	n	n	x	x	x	x	x
COC(=O)C1=C(c2cccc(C#N)c2)C[C@@H]2CC[C@H]1N2C(=O)NCCOc1ccccc1Cl	n	n	x	x	x	x	x
C=CCN(CC#CCOc1ccccc1OC)CC=C	n	n	n	n	n	x	x
[O-]c1ccccc1-[n+]1c(-c2ccccc2)cc(-c2ccccc2)cc1-c1ccccc1	n	90	n	n	u	71	n
COc1ccc(C(=O)Oc2cccc3cccnc23)cc1S(=O)(=O)N1CCOCC1	n	n	n	n	n	x	x
C=C1[C@@H](C)[C@H]2[C@H](Cc3ccccc3)NC(=O)[C@]23OC(=O)/C=C/[C@H](O)CCC[C@@H](C)C/C=C/[C@H]3[C@@H]1O	n	82	n	n	109	71	53
COc1ccc(C(=O)C2CCCN(C3CSCCSC3)C2)c(C)c1 (stereo not drawn)	n	n	n	n	n	x	x
C[n+]1c(-c2ccccc2)cc(CCCCc2cc(-c3ccccc3)[n+](C)c(-c3ccccc3)c2)cc1-c1ccccc1	n	64	x	x	x	n	x
CC(N)Cc1cn(Cc2ccccc2)c2ccccc12 (stereo not drawn)	n	n	n	n	n	x	x
COc1ccc(/C=C/C(=O)c2c(O)n(CCC3=CCCCC3)c(=O)[nH]c2=O)cc1	120	53	n	58	n	n	x
CN1CCN(CCOC2c3ccccc3CSc3ccc(Cl)cc32)CC1 (stereo not drawn)	n	n	n	n	n	x	x
CCCOC(=O)c1ccc(-[n+]2c(-c3ccccc3)cc(-c3ccccc3)cc2-c2ccccc2)cc1	n	89	55	n	n	87	n
C=C1C(=O)O[C@H]2[C@H]1[C@H](OC(=O)CC(=O)O[C@@H]1C[C@@H](C)[C@@H]3C=CC(=O)[C@@]3(C)[C@H]3OC(=O)C(=C)[C@H]13)C[C@@H](C)[C@H]1C=CC(=O)[C@]12C	n	n	n	n	n	x	x
O=C(c1ccco1)c1cn(Cc2ccc(Cl)cc2)c2ccccc12	n	51	n	n	n	n	68
CC12CC[C@H]3[C@@H](CCC4(O)C[C@H](O)CCC34/C=N/NC(=O)Cc3ccccc3)C1(O)CCC2C1=CC(=O)OC1 (stereo partly drawn)	n	n	n	n	n	x	x
C[C@]12CCC(=O)C[C@H]1CC[C@@H]1[C@@H]2CC[C@]2(C)[C@@H](O)CC[C@@H]12	n	n	x	x	x	x	x
O=C1NC(=O)C(CCc2ccncc2)(Cc2cccc(Cl)c2Cl)C(=O)N1c1ccc(Br)cc1 (stereo not drawn)	n	58	n	n	u	54	43
C=C1C(=O)O[C@@H]2C[C@@H](C)[C@@H]3C=CC(=O)[C@@]3(C)[C@@H](OC(=O)CC(=O)O[C@H]3[C@@H]4C(=C)C(=O)O[C@@H]4C[C@@H](C)[C@@H]4C=CC(=O)[C@]43C)[C@H]12	122	97	n	n	116	100	n
O=C(COc1ccc(Cl)cc1)N(c1ccc(Cl)cc1)C1CN2CCC1CC2 (stereo not drawn)	n	51	n	n	n	n	75
SMILES	CSC inhib	Mdm2-MdmX inh	T cruzi inh	SKKanGAS inh	aSyn 5UTR inh	Mdm2 MdmX conf	FLuc counter
CCCCn1c(=O)c(C(=O)NCc2ccncc2)c(O)c2ccccc21	n	51	n	58	n	n	x
COC(=O)C1=C(c2cc3ccccc3s2)C[C@@H]2CC[C@H]1N2C(=O)N1CCCCC1	n	52	n	n	n	57	40
CCCCCCCn1c(=O)c(C(=O)Nc2cnccn2)c(O)c2ccccc21	n	65	n	60	n	43	44
C#CCOc1cc(C2C3=C(COC3=O)Nc3cc4c(cc32)OCO4)ccc1OC (stereo not drawn)	n	59	n	x	78	58	80
CN1CCN(c2ccc(S(C)(=O)=O)cc2[N+](=O)[O-])CC1	n	n	n	n	n	x	x
COC(=O)C1=C(c2cccc(C#N)c2)C[C@@H]2CC[C@H]1N2C(=O)N1CCC(C)CC1	n	n	x	x	x	x	x
Clc1ccc(CO/N=C(\Cn2ccnc2)c2ccc(Cl)cc2Cl)c(Cl)c1	103	56	68	96	n	n	x
